Data: PMC8923172 (Antimicrobial Agents and Chemotherapy, 2022)
Marks after values point to notes of the source that are not given here. Residues, ends and D or L forms follow the SMILES beside them.

Legend:
[1] = Single-dose i.v. pharmacokinetics in mice; assay type: in vivo, CD-1 mice; conditions: 5 mg/kg single i.v. bolus, n=4/time point
Procedure, shortened: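 Male and female CD-1 mice received a single 5 mg/kg i.v. bolus into the lateral tail vein, with 2/sex per time point. EDTA blood was taken by terminal cardiac puncture at 0.25, 1, 2, 4, 8 and 24 h; plasma was stored at −80°C. Sparse-sampling NCA used nominal times, linear-up/log-down AUC, and excluded values below LLOQ.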

[2] = Coagulation in rats at the end of treatment; assay type: in vivo, Sprague-Dawley rats; conditions: median (IQR)
[3] = Hematology of cynomolgus monkeys at the end of treatment; assay type: in vivo; conditions: median (IQR)
Procedure, shortened: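 GLP 10-day study in male and female cynomolgus monkeys (n = 3-5/sex/group) dosed once daily with 0 (placebo), 5, 10 or 15 mg/kg test compound by i.v. infusion over 60 ± 5 min. Hematology, serum chemistry and coagulation were taken at end of treatment and reported as median (IQR). Dose groups were compared by Kruskal-Wallis with Dunn's multiple comparison test.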

LPS-induced ALI = conditions: single subcutaneous injection 25 mg/kg; cited from earlier work
in vivo = conditions: Sprague-Dawley, rat, iv

CC[C@H](C)[C@@H]1NC(=O)[C@@H]2CSSC[C@H](NC(=O)[C@H](CCCNC(=N)N)NC(=O)[C@@H]3CSSC[C@H](NC1=O)C(=O)N[C@@H]([C@@H](C)O)C(=O)N[C@@H](CCCNC(=N)N)C(=O)NCC(=O)N[C@@H](Cc1ccccc1)C(=O)N3)C(=O)N[C@@H](CC(C)C)C(=O)N[C@H]1CSSC[C@H](NC(=O)[C@H](C(C)C)NC(=O)CNC(=O)[C@H](CCCNC(=N)N)NC(=O)[C@H](CCCNC(=N)N)NC1=O)C(=O)N[C@@H](CCCNC(=N)N)C(=O)N2 [RTD-1, Rhesus theta (θ) defensin-1] (HELM PEPTIDE1{G.F.C.R.C.L.C.R.R.G.V.C.R.C.I.C.T.R}$PEPTIDE1,PEPTIDE1,3:R3-16:R3|PEPTIDE1,PEPTIDE1,5:R3-14:R3|PEPTIDE1,PEPTIDE1,7:R3-12:R3|PEPTIDE1,PEPTIDE1,1:R1-18:R2$$$V2.0)
AUC0-∞ ([1]; pooled NCA): 12,497 ng · h/mL
AUCτ ([1]; pooled NCA): 12,282 ng · h/mL
CL ([1]; pooled NCA): 0.4 L/h/kg
MRT ([1]; pooled NCA): 2.62 h
λz ([1]; pooled NCA): 0.114 h⁻¹
Cmax ([1]; pooled, estimate (SE)): 8,919 (1,088)^b ng/mL
APTT ([2]; female, 5 mg/kg): 10.60 (0.70) s
Fibrinogen ([2]; female, 5 mg/kg): 223.00 (80.00) mg/dL
PT ([2]; female, 5 mg/kg): 16.30 (1.40) s
APTT ([2]; female, 10 mg/kg): 10.85 (2.43) s
Fibrinogen ([2]; female, 10 mg/kg): 283.00 (36.50) mg/dL
PT ([2]; female, 10 mg/kg): 17.05 (0.60) s
APTT ([2]; female, 20 mg/kg, day 2): 29.20 (20.65)^b^,^c^,^d s
Fibrinogen ([2]; female, 20 mg/kg, day 2): 83.00 (151.75)^d mg/dL
PT ([2]; female, 20 mg/kg, day 2): 23.45 (9.75)^b^,^c s
APTT ([2]; male, 5 mg/kg): 14.80 (0.98) s
Fibrinogen ([2]; male, 5 mg/kg): 262.50 (9.00) mg/dL
PT ([2]; male, 5 mg/kg): 15.95 (0.50) s
APTT ([2]; male, 10 mg/kg): 14.60 (1.05) s
Fibrinogen ([2]; male, 10 mg/kg): 261.00 (54.75) mg/dL
PT ([2]; male, 10 mg/kg): 17.50 (1.40) s
APTT ([2]; male, 20 mg/kg, day 2): 18.50 (3.13)^b^,^c^,^d s
Fibrinogen ([2]; male, 20 mg/kg, day 2): 98.00 (18.50)^b^,^c^,^d mg/dL
PT ([2]; male, 20 mg/kg, day 2): 21.25 (1.40)^b^,^c s
Basophils, absolute ([3]; female, 5 mg/kg/day): 0.05 (0.01) 10^3/mm^3
Eosinophils, absolute ([3]; female, 5 mg/kg/day): 0.32 (0.27) 10^3/mm^3
Hematocrit ([3]; female, 5 mg/kg/day): 43.80 (3.15) %
Hemoglobin ([3]; female, 5 mg/kg/day): 12.90 (0.35) g/dL
LUC, absolute ([3]; female, 5 mg/kg/day): 0.11 (0.02) 10^3/mm^3
Lymphocytes, absolute ([3]; female, 5 mg/kg/day): 3.40 (1.18) 10^3/mm^3
MCH ([3]; female, 5 mg/kg/day): 21.20 (1.10) pg
MCHC ([3]; female, 5 mg/kg/day): 29.50 (1.35) g/dL
MCV ([3]; female, 5 mg/kg/day): 69.20 (1.70) fL
Monocytes, absolute ([3]; female, 5 mg/kg/day): 0.53 (0.21) 10^3/mm^3
Neutrophils, absolute ([3]; female, 5 mg/kg/day): 6.43 (2.10) 10^3/mm^3
Platelets ([3]; female, 5 mg/kg/day): 576.00 (58.00) 10^3/mm^3
RBC ([3]; female, 5 mg/kg/day): 6.05 (0.47) 10^6/mm^3
RDW ([3]; female, 5 mg/kg/day): 15.10 (0.50) %
Reticulocytes, absolute ([3]; female, 5 mg/kg/day): 53.60 (17.00) 10^9/L
WBC ([3]; female, 5 mg/kg/day): 12.70 (2.30) 10^3/mm^3
Basophils, absolute ([3]; female, 10 mg/kg/day): 0.06 (0.04) 10^3/mm^3
Eosinophils, absolute ([3]; female, 10 mg/kg/day): 0.40 (0.06) 10^3/mm^3
Hematocrit ([3]; female, 10 mg/kg/day): 38.50 (4.60) %
Hemoglobin ([3]; female, 10 mg/kg/day): 10.70 (1.25) g/dL
LUC, absolute ([3]; female, 10 mg/kg/day): 0.10 (0.01) 10^3/mm^3
Lymphocytes, absolute ([3]; female, 10 mg/kg/day): 4.46 (1.00) 10^3/mm^3
MCH ([3]; female, 10 mg/kg/day): 20.20 (1.00) pg
MCHC ([3]; female, 10 mg/kg/day): 28.80 (0.70) g/dL
MCV ([3]; female, 10 mg/kg/day): 69.70 (4.30) fL
Monocytes, absolute ([3]; female, 10 mg/kg/day): 0.66 (0.13) 10^3/mm^3
Neutrophils, absolute ([3]; female, 10 mg/kg/day): 5.08 (5.64) 10^3/mm^3
Platelets ([3]; female, 10 mg/kg/day): 497.00 (214.50) 10^3/mm^3
RBC ([3]; female, 10 mg/kg/day): 5.30 (0.94) 10^6/mm^3
RDW ([3]; female, 10 mg/kg/day): 15.10 (0.70) %
Reticulocytes, absolute ([3]; female, 10 mg/kg/day): 70.30 (33.40) 10^9/L
WBC ([3]; female, 10 mg/kg/day): 10.70 (6.80) 10^3/mm^3
Basophils, absolute ([3]; female, 15 mg/kg/day): 0.12 (0.01) 10^3/mm^3
Eosinophils, absolute ([3]; female, 15 mg/kg/day): 0.34 (0.10) 10^3/mm^3
Hematocrit ([3]; female, 15 mg/kg/day): 38.50 (6.90) %
Hemoglobin ([3]; female, 15 mg/kg/day): 10.90 (1.70) g/dL
LUC, absolute ([3]; female, 15 mg/kg/day): 0.16 (0.06) 10^3/mm^3
Lymphocytes, absolute ([3]; female, 15 mg/kg/day): 5.09 (2.32) 10^3/mm^3
MCH ([3]; female, 15 mg/kg/day): 19.90 (0.30) pg
MCHC ([3]; female, 15 mg/kg/day): 28.80 (1.10) g/dL
MCV ([3]; female, 15 mg/kg/day): 68.90 (2.00) fL
Monocytes, absolute ([3]; female, 15 mg/kg/day): 0.79 (0.15)^c 10^3/mm^3
Neutrophils, absolute ([3]; female, 15 mg/kg/day): 11.31 (5.67) 10^3/mm^3
Platelets ([3]; female, 15 mg/kg/day): 513.00 (299.00) 10^3/mm^3
RBC ([3]; female, 15 mg/kg/day): 6.04 (1.28) 10^6/mm^3
RDW ([3]; female, 15 mg/kg/day): 14.70 (1.80) %
Reticulocytes, absolute ([3]; female, 15 mg/kg/day): 83.90 (46.10) 10^9/L
WBC ([3]; female, 15 mg/kg/day): 16.10 (5.40) 10^3/mm^3
Basophils, absolute ([3]; male, 5 mg/kg/day): 0.12 (0.08) 10^3/mm^3
Eosinophils, absolute ([3]; male, 5 mg/kg/day): 0.26 (0.12) 10^3/mm^3
Hematocrit ([3]; male, 5 mg/kg/day): 43.10 (3.05) %
Hemoglobin ([3]; male, 5 mg/kg/day): 12.70 (0.85) g/dL
LUC, absolute ([3]; male, 5 mg/kg/day): 0.15 (0.07) 10^3/mm^3
Lymphocytes, absolute ([3]; male, 5 mg/kg/day): 6.85 (3.12) 10^3/mm^3
MCH ([3]; male, 5 mg/kg/day): 19.80 (0.55) pg
MCHC ([3]; male, 5 mg/kg/day): 26.40 (1.55) g/dL
MCV ([3]; male, 5 mg/kg/day): 75.10 (2.10) fL
Monocytes, absolute ([3]; male, 5 mg/kg/day): 0.74 (0.23) 10^3/mm^3
Neutrophils, absolute ([3]; male, 5 mg/kg/day): 4.65 (3.33) 10^3/mm^3
Platelets ([3]; male, 5 mg/kg/day): 358.00 (21.50) 10^3/mm^3
RBC ([3]; male, 5 mg/kg/day): 6.06 (0.42) 10^6/mm^3
RDW ([3]; male, 5 mg/kg/day): 15.40 (1.00) %
Reticulocytes, absolute ([3]; male, 5 mg/kg/day): 43.70 (23.20) 10^9/L
WBC ([3]; male, 5 mg/kg/day): 14.70 (5.95) 10^3/mm^3
Basophils, absolute ([3]; male, 10 mg/kg/day): 0.08 (0.04) 10^3/mm^3
Eosinophils, absolute ([3]; male, 10 mg/kg/day): 0.20 (0.06) 10^3/mm^3
Hematocrit ([3]; male, 10 mg/kg/day): 42.60 (5.20) %
Hemoglobin ([3]; male, 10 mg/kg/day): 11.90 (1.30) g/dL
LUC, absolute ([3]; male, 10 mg/kg/day): 0.15 (0.01) 10^3/mm^3
Lymphocytes, absolute ([3]; male, 10 mg/kg/day): 5.85 (2.85) 10^3/mm^3
MCH ([3]; male, 10 mg/kg/day): 20.30 (1.00) pg
MCHC ([3]; male, 10 mg/kg/day): 27.90 (0.35) g/dL
MCV ([3]; male, 10 mg/kg/day): 72.00 (4.00) fL
Monocytes, absolute ([3]; male, 10 mg/kg/day): 0.63 (0.18) 10^3/mm^3
Neutrophils, absolute ([3]; male, 10 mg/kg/day): 4.31 (1.38) 10^3/mm^3
Platelets ([3]; male, 10 mg/kg/day): 450.00 (114.00) 10^3/mm^3
RBC ([3]; male, 10 mg/kg/day): 6.35 (0.58) 10^6/mm^3
RDW ([3]; male, 10 mg/kg/day): 17.20 (1.35) %
Reticulocytes, absolute ([3]; male, 10 mg/kg/day): 60.00 (71.70) 10^9/L
WBC ([3]; male, 10 mg/kg/day): 11.00 (1.75) 10^3/mm^3
Basophils, absolute ([3]; male, 15 mg/kg/day): 0.11 (0.10) 10^3/mm^3
Eosinophils, absolute ([3]; male, 15 mg/kg/day): 0.39 (0.70) 10^3/mm^3
Hematocrit ([3]; male, 15 mg/kg/day): 38.40 (2.30) %
Hemoglobin ([3]; male, 15 mg/kg/day): 11.10 (0.90) g/dL
LUC, absolute ([3]; male, 15 mg/kg/day): 0.17 (0.11)^c 10^3/mm^3
Lymphocytes, absolute ([3]; male, 15 mg/kg/day): 4.78 (2.17) 10^3/mm^3
MCH ([3]; male, 15 mg/kg/day): 20.20 (0.90) pg
MCHC ([3]; male, 15 mg/kg/day): 28.90 (1.20) g/dL
MCV ([3]; male, 15 mg/kg/day): 71.20 (3.40) fL
Monocytes, absolute ([3]; male, 15 mg/kg/day): 1.10 (0.74) 10^3/mm^3
Neutrophils, absolute ([3]; male, 15 mg/kg/day): 7.62 (9.59) 10^3/mm^3
Platelets ([3]; male, 15 mg/kg/day): 634.00 (42.00)^d 10^3/mm^3
RBC ([3]; male, 15 mg/kg/day): 5.56 (0.40) 10^6/mm^3
RDW ([3]; male, 15 mg/kg/day): 14.80 (0.80) %
Reticulocytes, absolute ([3]; male, 15 mg/kg/day): 69.10 (47.50) 10^9/L
WBC ([3]; male, 15 mg/kg/day): 14.90 (12.80) 10^3/mm^3
mean AUC0-∞ (LPS-induced ALI): ~9,001 ng · h/mL
Vd (in vivo; both, 20 mg/kg): 0.756 L/kg
level at 600 h (in vivo; female, 10 mg/kg): 0.0125 µg/mL
